Data: ChEMBL document CHEMBL1125469, “"Mixed inhibitor-prodrug" as a new approach toward systemically active inhibitors of enkephalin-degrading enzymes” (1992)

Assays:
Assay type in all cases: functional
Mus musculus [1] = assay: Compound was evaluated for the antinociceptive response after intravenous administration using hot-plat test (55+/-1 degree Celsius) in mice (for jump latency time) at the dose of 0.75*10e-6 mol/mice and 0.46*10e-6 mol/mice respectively
How it was run: (§1)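 Mice on a hot plate held at 55 ± 0.5 °C inside a glass cylinder, tested 15 min after iv dosing. Read-out was latency to jump, with a 240 s cutoff. % analgesia = (test − control latency)/(cutoff − control latency) × 100. Groups compared by ANOVA followed by Dunnett's t test.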

Mus musculus [2] = assay: Compound was evaluated for the percentage of analgesic effect in mice at the time of 15 min after intravenous administration of dose 0.75*10e-6 mol/mice and 0.46*10e-6 mol/mice respectively; how it was run: as §1
Mus musculus [3] = assay: Compound (20 mg/kg) was evaluated for the antinociceptive response after intravenous administration using hot-plat test (55+/-1 degree Celsius) in mice(for jump latency time) at the dose of 0.57*10e-6 mol/mouse; how it was run: as §1
Mus musculus [4] = assay: Compound (20 mg/kg) was evaluated for the percentage of analgesic effect in mice at the time of 15 min after intravenous administration of dose 0.57*10e-6 mol/mouse; how it was run: as §1
Mus musculus [5] = assay: Compound was evaluated for the antinociceptive response after intravenous administration using hot-plat test (55+/-1 degree Celsius) in mice (for jump latency time) at the dose of 10 mg/kg; how it was run: as §1
Mus musculus [6] = assay: Compound was evaluated for the antinociceptive response after intravenous administration using hot-plat test (55+/-1 degree Celsius) in mice (for jump latency time) at the dose of 5 mg/kg; how it was run: as §1
Mus musculus [7] = assay: Compound was evaluated for the antinociceptive response after intravenous administration using hot-plat test (55+/-1 degree Celsius) in mice (for jump latency time) at the dose of 0 mg/kg; how it was run: as §1
Mus musculus [8] = assay: Compound was evaluated for the percentage of analgesic effect in mice at the time of 15 min after intravenous administration of dose 10 mg/kg; how it was run: as §1
Mus musculus [9] = assay: Compound was evaluated for the antinociceptive response after intravenous administration using hot-plat test (55+/-1 degree Celsius) in mice (for jump latency time) at the dose of 1 mg/kg; how it was run: as §1
Mus musculus [10] = assay: Compound was evaluated for the percentage of analgesic effect in mice at the time of 15 min after intravenous administration of dose 5 mg/kg; how it was run: as §1
Mus musculus [11] = assay: Compound was evaluated for the percentage of analgesic effect in mice at the time of 15 min after intravenous administration of dose 1 mg/kg; how it was run: as §1

| Structure (SMILES) | Jump latency time (Mus musculus [5]) | Jump latency time (Mus musculus [6]) | Jump latency time (Mus musculus [7]) | Analgesia (Mus musculus [8]) | further results |
| --- | --- | --- | --- | --- | --- |
| CSCCC(N)CSSCC(N)CCSC.O=C(NC(Cc1ccccc1)C(=O)OCc1ccccc1)C(CSSCC(Cc1ccccc1)C(=O)NC(Cc1ccccc1)C(=O)OCc1ccccc1)Cc1ccccc1 (stereo not given) |  |  |  |  | Jump latency time (Mus musculus [1]): 126 s; Analgesia (Mus musculus [2]): 32.2% |
| CSCCC(N)CSSCC(Cc1ccccc1)C(=O)NC(Cc1ccccc1)C(=O)OCc1ccccc1 (stereo not given) |  |  |  |  | Jump latency time (Mus musculus [3]): 236 s; Analgesia (Mus musculus [4]): 92.1% |
| N[C@H](CSC(=O)CCC(=O)SCC(Cc1ccccc1)C(=O)NCC(=O)OCc1ccccc1)Cc1ccccc1 (stereo not given in full) | 71.7 s | 46.5 s | 48.7 s | 12% |  |
| CC(=O)SCC(Cc1ccccc1)C(=O)NCC(=O)SC[C@@H](N)Cc1ccccc1 (stereo not given in full) | 143 s | 80.4 s | 56.7 s | 63% | Jump latency time (Mus musculus [9]): 74.1 s; Analgesia (Mus musculus [10]): 13%; Analgesia (Mus musculus [11]): 9% |
